Results as given in ChEMBL document CHEMBL4325889, “Natural products hybrids: 3,5,4'-Trimethoxystilbene-5,6,7-trimethoxyflavone chimeric analogs as potential cytotoxic agents against diverse human cancer cells” (Eur J Med Chem, 2019).

Columns and labels:
Assay type in all cases: functional
HL-60(TB) = test: Growth inhibition of human HL-60(TB) cells at 10 uM after 48 hrs by SRB assay relative to control; details: HL-60, 48 h, read-out: GI
In short: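 Run at NCI under its standard single-dose protocol against a leukemia cell panel. Cells were exposed to 10 µM; growth was read by sulforhodamine B staining of cellular protein and expressed as % growth inhibition versus untreated control. Values above 100% mean the cell population fell below the starting count (cytocidal). Each value is the average of duplicates.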

K562 = test: Growth inhibition of human K562 cells at 10 uM after 48 hrs by SRB assay relative to control; details: K562, 48 h, read-out: GI
In short: (§1)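 Screened at the National Cancer Institute by the standard NCI protocol using the sulforhodamine B assay, which measures cellular protein. Single dose of 10 µM. Result is percent growth inhibition; values above 100% mean cell number fell below the initial population. Values are the average of duplicates.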

MOLT-4 = test: Growth inhibition of human MOLT4 cells at 10 uM after 48 hrs by SRB assay relative to control; details: MOLT-4, 48 h, read-out: GI; in short: as §1
RPMI-8226 = test: Growth inhibition of human RPMI8226 cells at 10 uM after 48 hrs by SRB assay relative to control; details: RPMI-8226, 48 h, read-out: GI; in short: as §1
HOP-62 = test: Growth inhibition of human HOP62 cells at 10 uM after 48 hrs by SRB assay relative to control; details: HOP-62, 48 h, read-out: GI; in short: as §1
HOP-92 = test: Growth inhibition of human HOP92 cells at 10 uM after 48 hrs by SRB assay relative to control; details: HOP-92, 48 h, read-out: GI; in short: as §1
HCT-116 = test: Growth inhibition of human HCT116 cells at 10 uM after 48 hrs by SRB assay relative to control; details: HCT-116, 48 h, read-out: GI; in short: as §1
HCT-15 = test: Growth inhibition of human HCT15 cells at 10 uM after 48 hrs by SRB assay relative to control; details: HCT-15, 48 h, read-out: GI; in short: as §1
KM12 = test: Growth inhibition of human KM12 cells at 10 uM after 48 hrs by SRB assay relative to control; details: KM12, 48 h, read-out: GI; in short: as §1
SW-620 = test: Growth inhibition of human SW620 cells at 10 uM after 48 hrs by SRB assay relative to control; details: SW-620, 48 h, read-out: GI
In short: (§2)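 NCI screen against its human cancer cell line panel by the standard NCI protocol, SRB protein stain. Single dose of 10 μM. Percent growth inhibition versus control; values above 100% mean the cell population fell below the starting number. Each value is the mean of duplicates.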

SF-268 = test: Growth inhibition of human SF268 cells at 10 uM after 48 hrs by SRB assay relative to control; details: SF-268, 48 h, read-out: GI; in short: as §1
SF-539 = test: Growth inhibition of human SF539 cells at 10 uM after 48 hrs by SRB assay relative to control; details: SF-539, 48 h, read-out: GI; in short: as §1
SNB-19 = test: Growth inhibition of human SNB19 cells at 10 uM after 48 hrs by SRB assay relative to control; details: SNB-19, 48 h, read-out: GI; in short: as §2
SNB-75 = test: Growth inhibition of human SNB75 cells at 10 uM after 48 hrs by SRB assay relative to control; details: SNB-75, 48 h, read-out: GI; in short: as §2
LOX IMVI = test: Growth inhibition of human LOXIMVI cells at 10 uM after 48 hrs by SRB assay relative to control; details: read-out: GI; in short: as §1
Malme-3M = test: Growth inhibition of human MALME-3M cells at 10 uM after 48 hrs by SRB assay relative to control; details: read-out: GI; in short: as §1
SK-MEL-2 = test: Growth inhibition of human SK-MEL-2 cells at 10 uM after 48 hrs by SRB assay relative to control; details: SK-MEL-2, 48 h, read-out: GI; in short: as §1
SK-MEL-28 = test: Growth inhibition of human SK-MEL-28 cells at 10 uM after 48 hrs by SRB assay relative to control; details: SK-MEL-28, 48 h, read-out: GI; in short: as §1
UACC-257 = test: Growth inhibition of human UACC257 cells at 10 uM after 48 hrs by SRB assay relative to control; details: UACC-257, 48 h, read-out: GI; in short: as §2
IGROV-1 = test: Growth inhibition of human IGROV1 cells at 10 uM after 48 hrs by SRB assay relative to control; details: IGROV-1, 48 h, read-out: GI; in short: as §1
OVCAR-5 = test: Growth inhibition of human OVCAR5 cells at 10 uM after 48 hrs by SRB assay relative to control; details: OVCAR-5, 48 h, read-out: GI; in short: as §1
OVCAR-8 = test: Growth inhibition of human OVCAR8 cells at 10 uM after 48 hrs by SRB assay relative to control; details: OVCAR-8, 48 h, read-out: GI; in short: as §1
NCI/ADR-RES = test: Growth inhibition of human NCI/ADR-RES cells at 10 uM after 48 hrs by SRB assay relative to control; details: read-out: GI; in short: as §1
786-0 = test: Growth inhibition of human 786-0 cells at 10 uM after 48 hrs by SRB assay relative to control; details: 786-0, 48 h, read-out: GI; in short: as §1
ACHN = test: Growth inhibition of human ACHN cells at 10 uM after 48 hrs by SRB assay relative to control; details: read-out: GI; in short: as §1
CAKI-1 = test: Growth inhibition of human Caki1 cells at 10 uM after 48 hrs by SRB assay relative to control; details: CAKI-1, 48 h, read-out: GI; in short: as §1
RXF 393 = test: Growth inhibition of human RXF393 cells at 10 uM after 48 hrs by SRB assay relative to control; details: RXF 393, 48 h, read-out: GI; in short: as §1
SN12C = test: Growth inhibition of human SN12C cells at 10 uM after 48 hrs by SRB assay relative to control; details: read-out: GI; in short: as §1
UO-31 = test: Growth inhibition of human UO31 cells at 10 uM after 48 hrs by SRB assay relative to control; details: UO-31, 48 h, read-out: GI; in short: as §2
PC-3 = test: Growth inhibition of human PC3 cells at 10 uM after 48 hrs by SRB assay relative to control; details: PC-3, 48 h, read-out: GI; in short: as §1
DU-145 = test: Growth inhibition of human DU145 cells at 10 uM after 48 hrs by SRB assay relative to control; details: DU-145, 48 h, read-out: GI; in short: as §1
MCF7 = test: Growth inhibition of human MCF7 cells at 10 uM after 48 hrs by SRB assay relative to control; details: MCF7, 48 h, read-out: GI; in short: as §1
Hs-578T = test: Growth inhibition of human Hs 578T cells at 10 uM after 48 hrs by SRB assay relative to control; details: read-out: GI; in short: as §1
MDA-MB-468 = test: Growth inhibition of human MDA-MB-468 cells at 10 uM after 48 hrs by SRB assay relative to control; details: MDA-MB-468, 48 h, read-out: GI; in short: as §1

SMILES | inhibition of growth at 10 µM (HL-60(TB)) [%] | inhibition of growth at 10 µM (K562) [%] | inhibition of growth at 10 µM (MOLT-4) [%] | inhibition of growth at 10 µM (RPMI-8226) [%] | inhibition of growth at 10 µM (HOP-62) [%] | inhibition of growth at 10 µM (HOP-92) [%] | inhibition of growth at 10 µM (HCT-116) [%] | inhibition of growth at 10 µM (HCT-15) [%] | inhibition of growth at 10 µM (KM12) [%] | inhibition of growth at 10 µM (SW-620) [%] | inhibition of growth at 10 µM (SF-268) [%] | inhibition of growth at 10 µM (SF-539) [%] | inhibition of growth at 10 µM (SNB-19) [%] | inhibition of growth at 10 µM (SNB-75) [%] | inhibition of growth at 10 µM (LOX IMVI) [%] | inhibition of growth at 10 µM (Malme-3M) [%] | inhibition of growth at 10 µM (SK-MEL-2) [%] | inhibition of growth at 10 µM (SK-MEL-28) [%] | inhibition of growth at 10 µM (UACC-257) [%] | inhibition of growth at 10 µM (IGROV-1) [%] | further results
COc1cccc(C(=O)Nc2cccc(-c3cc(=O)c4c(O)c(OC)c(OC)cc4o3)c2)c1 | 19.5 | 69.2 | 49.3 | 74.2 | 37.1 | 31.2 | 44.5 | 58.4 | 43.7 | 19 | 29.8 | 22.9 | 16.6 | 13.1 | 57.6 | 29.5 | 21.6 | 22.5 | 25.9 | 25.7 | inhibition of growth at 10 µM (OVCAR-5): 9.51%; inhibition of growth at 10 µM (OVCAR-8): 50.7%; inhibition of growth at 10 µM (NCI/ADR-RES): 43.7%; inhibition of growth at 10 µM (786-0): 26.7%; inhibition of growth at 10 µM (ACHN): 35.5%; inhibition of growth at 10 µM (CAKI-1): 23.8%; inhibition of growth at 10 µM (RXF 393): 1.37%; inhibition of growth at 10 µM (SN12C): 34.9%; inhibition of growth at 10 µM (UO-31): 52.9%; inhibition of growth at 10 µM (PC-3): 59.6%; inhibition of growth at 10 µM (DU-145): 36.7%; inhibition of growth at 10 µM (MCF7): 34.9%; inhibition of growth at 10 µM (Hs-578T): 34.1%; inhibition of growth at 10 µM (MDA-MB-468): 28.8%
COc1cc2oc(-c3cccc(C(=O)Nc4ccc5c(c4)OCO5)c3)cc(=O)c2c(O)c1OC | 5.71 | 5.51 | -0.5 | 20.2 | 39.6 | 27 | 43 | 6.45 | 29.4 | 15.5 | 41.3 | 11.2 | 27.9 | 15.4 | 11.8 | 11.9 | 10.1 | 10.2 | 21.8 | 18.4 | inhibition of growth at 10 µM (OVCAR-5): 11.1%; inhibition of growth at 10 µM (OVCAR-8): 69.4%; inhibition of growth at 10 µM (NCI/ADR-RES): 29.4%; inhibition of growth at 10 µM (786-0): 35.7%; inhibition of growth at 10 µM (ACHN): 24.8%; inhibition of growth at 10 µM (CAKI-1): 23.1%; inhibition of growth at 10 µM (RXF 393): 18.5%; inhibition of growth at 10 µM (SN12C): 31.3%; inhibition of growth at 10 µM (UO-31): 17.9%; inhibition of growth at 10 µM (PC-3): 27.7%; inhibition of growth at 10 µM (DU-145): 19.6%; inhibition of growth at 10 µM (MCF7): 8.35%; inhibition of growth at 10 µM (Hs-578T): 27.3%; inhibition of growth at 10 µM (MDA-MB-468): 45.4%
COc1ccccc1C(=O)Nc1cccc(-c2cc(=O)c3c(OC)c(OC)c(OC)cc3o2)c1 | 42.3 | 63.6 | 71.2 | 93.2 | 42.2 | 100 | 63.3 | 58.5 | 61.6 | 36.6 | 45.5 | 36.2 | 63.8 | 16.8 | 64.6 | 34.5 | 68.8 | 44 | 38.5 | 57.1 | inhibition of growth at 10 µM (OVCAR-5): 18.8%; inhibition of growth at 10 µM (OVCAR-8): 61.3%; inhibition of growth at 10 µM (NCI/ADR-RES): 41.8%; inhibition of growth at 10 µM (786-0): 54.7%; inhibition of growth at 10 µM (ACHN): 57%; inhibition of growth at 10 µM (CAKI-1): 34.9%; inhibition of growth at 10 µM (RXF 393): 41%; inhibition of growth at 10 µM (SN12C): 59%; inhibition of growth at 10 µM (UO-31): 84.8%; inhibition of growth at 10 µM (PC-3): 70%; inhibition of growth at 10 µM (DU-145): 55.1%; inhibition of growth at 10 µM (MCF7): 46.6%; inhibition of growth at 10 µM (Hs-578T): 76.4%; inhibition of growth at 10 µM (MDA-MB-468): 60.8%
COc1ccc(NC(=O)c2cccc(-c3cc(=O)c4c(OC)c(OC)c(OC)cc4o3)c2)cc1 | 21.2 | 50.4 | 36.8 | 87.5 | 31 | 52.7 | 36.6 | 52.9 | 45.2 | 6.52 | 27.9 | 27.7 | 8.54 | 19.7 | 75.4 | 21.4 | 15.3 | 28.7 | -2.76 | 38.7 | inhibition of growth at 10 µM (OVCAR-5): 16.8%; inhibition of growth at 10 µM (OVCAR-8): 46.1%; inhibition of growth at 10 µM (NCI/ADR-RES): 47.2%; inhibition of growth at 10 µM (786-0): 29.3%; inhibition of growth at 10 µM (ACHN): 33.4%; inhibition of growth at 10 µM (CAKI-1): 63.7%; inhibition of growth at 10 µM (RXF 393): 59.9%; inhibition of growth at 10 µM (SN12C): 35%; inhibition of growth at 10 µM (UO-31): 56.1%; inhibition of growth at 10 µM (PC-3): 38.8%; inhibition of growth at 10 µM (DU-145): 26.3%; inhibition of growth at 10 µM (MCF7): 21.1%; inhibition of growth at 10 µM (Hs-578T): 41.6%; inhibition of growth at 10 µM (MDA-MB-468): 24.3%
